From ChEMBL document CHEMBL2412983, “Synthesis and evaluation of N⁸-acetylspermidine analogues as inhibitors of bacterial acetylpolyamine amidohydrolase” (Bioorg Med Chem, 2013)

molecular target: T1, Acetylpolyamine amidohydrolase (Mycoplana ramosa, UniProt Q48935); test: Inhibition of Mycoplana ramosa APAH expressed in Escherichia coli BL21 (DE3) using BML-KI104 as substrate after 30 mins by fluorimetric assay; details: not given
T1 sequence (Q48935 whole entry): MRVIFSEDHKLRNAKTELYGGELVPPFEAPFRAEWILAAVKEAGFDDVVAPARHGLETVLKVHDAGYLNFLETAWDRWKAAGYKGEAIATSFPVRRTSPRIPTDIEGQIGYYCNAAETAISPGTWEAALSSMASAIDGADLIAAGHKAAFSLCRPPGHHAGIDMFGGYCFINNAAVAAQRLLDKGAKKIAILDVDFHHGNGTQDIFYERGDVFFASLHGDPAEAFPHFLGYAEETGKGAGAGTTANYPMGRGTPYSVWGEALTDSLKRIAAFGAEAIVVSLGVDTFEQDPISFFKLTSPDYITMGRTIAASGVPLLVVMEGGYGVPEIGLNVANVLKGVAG
In short: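 Recombinant enzyme purified from E. coli, 250 nM, at 25 °C with 150 μM Fluor-de-Lys acetyl substrate and 0–100 mM inhibitor. Buffer was 25 mM Tris pH 8.2, 137 mM NaCl, 2.7 mM KCl, 1 mM MgCl2, with 100 μM TCEP only for the thiol compound. Stopped at 30 min with 100 μM M344 plus developer. Fluorescence (ex 355/em 460 nm) was read after 45 min. Each concentration was run in triplicate in separate experiments.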

Point of comparison: `COCC(=O)CCCCCNCCCN`, IC50 380 µM. Against it:
- CS(=O)(=O)CCCCCNCCCN — 26-fold higher, 10000 µM
- NCCCNCCCCCB(O)O — 1.7-fold lower, 230 µM
- NCCCNCCCCCS — 15-fold lower, 26 µM
- NCCCNCCCCCC(=O)O — 4.7-fold higher, 1800 µM
- CC(=O)SCC(=O)CCCCCNCCCN — 9.7-fold lower, 39 µM
- NCCCNCCCCCC(=O)NO — 970-fold lower, 0.39 µM
- CC(=O)SCCCCCNCCCN — 5-fold higher, 1900 µM
- CC(=O)CCCCCNCCCN — 2.4-fold lower, 160 µM
- NCCCNCCCCCC(=O)C(F)(F)F — 1400-fold lower, 0.27 µM

molecular target: not listed separately; test: Inhibition of N8-acetylspermidine deacetylase in rat liver subcellular extract; details: read-out: Ki(app)

`NCCCNCCCCCC(=O)NO` gave a Ki of 0.001 µM.
